The values below come from ChEMBL document CHEMBL1255395, “Laninamivir prodrug CS-8958, a long-acting neuraminidase inhibitor, shows superior anti-influenza virus activity after a single administration” (Antimicrob Agents Chemother, 2010).

Activity calls are given as the source filed them. No cut-off for these calls is given here.

For assay [1], the system named is Influenza B virus. The experiment in a line: Antimicrobial activity against Influenza B virus (B/Malaysia/2506/2004) infected itn dosed Mustela putorius furo assessed as nasal viral titer treated after 4 hrs post infection measured after 3 days. In kind it is functional, organism-based. The method in brief:
(§1)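 Ferrets (600–800 g), seronegative by hemagglutination inhibition, anaesthetized with ketamine/xylazine and infected with B/Malaysia/2506/2004, 1,000 PFU/100 μl. From 4 hpi they received either a single intranasal dose (saline, 0.05 or 0.5 μmol/kg) or 25 mg/kg oral twice daily. Nasal wash titers measured by MDCK plaque assay on days 1, 2 and 3, log10 PFU/ml (n = 5). Undetectable samples entered at the lower limit of detection.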

Assay [2] concerns Influenza A virus. The experiment in a line: Antimicrobial activity against Influenza A virus (A/Puerto Rico/8/34(H1N1)) infected in BALB/c mouse assessed as increase in mouse survival at 14 mg/kg, itn administered for 7 days before infection. On the set-up: dose 14 mg/kg. As to conditions: A/Puerto Rico/8/1934(H1N1). Format: functional, organism-based.
Assay [3] concerns Influenza A virus. Briefly: Antimicrobial activity against Influenza A virus (A/Puerto Rico/8/34(H1N1)) infected in BALB/c mouse assessed as increase in mouse survival at 3.3 mg/kg, itn administered for 7 days before infection. In kind it is functional, organism-based. Also noted: dose 3.3 mg/kg. As to conditions: A/Puerto Rico/8/1934(H1N1).
Assay [4] has as its system Influenza B virus. The experiment in a line: Antimicrobial activity against Influenza B virus (B/Hong Kong/05/1972) infected in BALB/c mouse assessed as increase in mouse survival at 3.3 mg/kg, itn administered for 7 days before infection. Also noted: dose 3.3 mg/kg. In kind it is functional, organism-based.
The subject of assay [5] is Influenza A virus. The experiment in a line: Antimicrobial activity against Influenza A virus (A/Puerto Rico/8/34(H1N1)) infected in BALB/c mouse assessed as increase in mouse survival at 4.7 mg/kg, itn administered for 7 days before infection. In kind it is functional, organism-based. On the set-up: dose 4.7 mg/kg. The note with it: A/Puerto Rico/8/1934(H1N1).
Assay [6] has as its system Influenza B virus. Briefly: Antimicrobial activity against Influenza B virus (B/Hong Kong/05/1972) infected in BALB/c mouse assessed as increase in mouse survival at 1.1 mg/kg, itn administered for 7 days before infection. On the set-up: dose 1.1 mg/kg. In kind it is functional, organism-based.
The test system of assay [7] is Influenza A virus. The experiment in a line: Antimicrobial activity against Influenza A virus (A/Puerto Rico/8/34(H1N1)) infected in BALB/c mouse assessed as reduction in viral titer in lung at 14 mg/kg, itn administered for 7 days before infection. Format: functional, organism-based. Also noted: dose 14 mg/kg. The note with it: A/Puerto Rico/8/1934(H1N1). The method in brief: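 Female BALB/c mice (5–6 wk) given one intranasal dose in saline (50 μl) 7 days before intranasal infection with A/PR/8/34, 500 PFU. Lungs (three mice per time point) excised on days 1, 2, 3 and 4 and homogenized in PBS-BSA/PS. Titer determined by MDCK plaque assay, read as log10 PFU/lungs, mean ± SD (n = 3). AUC expressed as percent of saline control.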

Assay [8] has as its system Influenza A virus. Briefly: Antimicrobial activity against Influenza A virus (A/Puerto Rico/8/34(H1N1)) infected in BALB/c mouse assessed as reduction in viral titer in lung at 0.17 mg/kg, itn administered 11 hrs post infection measured after 59 hrs post infection. Format: functional, organism-based. On the set-up: dose 0.17 mg/kg. The note with it: A/Puerto Rico/8/1934(H1N1). The method in brief: (§2)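 BALB/c mice infected intranasally with A/PR/8/34 at 30 PFU. Intranasal dosing at 0.5 μmol/kg began at 11 hpi, either repeated twice daily or given once followed by twice-daily saline. Lungs (n = 3) were taken at 35, 59 and 83 hpi and homogenized. Titers were measured by MDCK plaque assay as log10 PFU/lungs. Two-way ANOVA and Dunnett test were applied.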

Assay [9] deals with Influenza B virus. The experiment in a line: Antimicrobial activity against Influenza B virus (B/Malaysia/2506/2004) infected itn dosed Mustela putorius furo assessed as nasal viral titer treated after 4 hrs post infection measured after 1 day. Format: functional, organism-based. The essentials:
as §1

Assay [10] relates to Influenza A virus. Briefly: Antimicrobial activity against Influenza A virus (A/Puerto Rico/8/34(H1N1)) infected in BALB/c mouse assessed as reduction in viral titer in lung at 0.17 mg/kg, itn administered 11 hrs post infection measured after 35 hrs post infection. Also noted: dose 0.17 mg/kg. In kind it is functional, organism-based. The note with it: A/Puerto Rico/8/1934(H1N1). The method in brief: as §2

For assay [11], the system named is Influenza A virus. The experiment in a line: Antimicrobial activity against Influenza A virus (A/Puerto Rico/8/34(H1N1)) infected in BALB/c mouse assessed as increase in mouse survival at 1.6 mg/kg, itn administered for 7 days before infection. As to conditions: A/Puerto Rico/8/1934(H1N1). On the set-up: dose 1.6 mg/kg. Format: functional, organism-based.
Assay [12] has as its system Influenza B virus. The experiment in a line: Antimicrobial activity against Influenza B virus (B/Hong Kong/05/1972) infected in BALB/c mouse assessed as increase in mouse survival at 1.1 mg/kg, itn administered for 7 days before infection measured at day 20. In kind it is functional.
Assay [13] concerns Influenza B virus. The experiment in a line: Antimicrobial activity against Influenza B virus (B/Hong Kong/05/1972) infected in BALB/c mouse assessed as increase in mouse survival at 9.6 mg/kg, itn administered for 7 days before infection. Also noted: dose 9.6 mg/kg. In kind it is functional, organism-based.
Assay [14] concerns Influenza A virus. Briefly: Antimicrobial activity against Influenza A virus (A/Puerto Rico/8/34(H1N1)) infected in BALB/c mouse assessed as reduction in viral titer in lung at 0.17 mg/kg, itn administered 11 hrs post infection measured after 83 hrs post infection. Format: functional, organism-based. Also noted: dose 0.17 mg/kg. As to conditions: A/Puerto Rico/8/1934(H1N1). The method in brief: as §2

Assay [15] concerns Influenza A virus. Briefly: Antimicrobial activity against Influenza A virus (A/Puerto Rico/8/34(H1N1)) infected in BALB/c mouse assessed as increase in mouse survival at 7 mg/kg, itn administered for 7 days before infection. In kind it is functional, organism-based. On the set-up: dose 7 mg/kg. The note with it: A/Puerto Rico/8/1934(H1N1).
Assay [16] has as its system Influenza A virus. The experiment in a line: Antimicrobial activity against Influenza A virus (A/Puerto Rico/8/34(H1N1)) infected in BALB/c mouse assessed as increase in mouse survival at 1.7 mg/kg, itn administered for 7 days before infection. In kind it is functional, organism-based. Also noted: dose 1.7 mg/kg. The note with it: A/Puerto Rico/8/1934(H1N1). The essentials: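 Single intranasal dose in saline (50 μl) given to anesthetized female BALB/c mice 7 days before intranasal infection with A/PR/8/34 at 500 PFU, n = 12. Survival was checked daily to day 20. Groups were compared with saline controls by Kaplan-Meier and log-rank test, with Bonferroni adjustment where needed.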

For assay [17], the system named is Influenza B virus. The experiment in a line: Antimicrobial activity against Influenza B virus (B/Malaysia/2506/2004) infected itn dosed Mustela putorius furo assessed as nasal viral titer treated after 4 hrs post infection measured after 2 days. Format: functional, organism-based. The essentials:
as §1

Regarding `CC(=O)N[C@H]1[C@H]([C@H](O)[C@H](O)CO)OC(C(=O)O)=C[C@@H]1NC(=N)N` [ZANAMIVIR], the Activity result in the assay with Influenza B virus [1] is “Dose-dependent effect”; in the assay on Influenza B virus [9], “Dose-dependent effect”; in the assay on Influenza B virus [12], 36%; in the assay with Influenza B virus [17], “Dose-dependent effect”. In addition, the outcome in the assay on Influenza A virus [2], in the assay with Influenza A virus [3], in the assay with Influenza B virus [4], in the assay with Influenza A virus [5], in the assay with Influenza B virus [6] and in the assay on Influenza A virus [7] was Active. For the same compound, the result in the assay with Influenza A virus [8], in the assay on Influenza A virus [10], with Influenza A virus [11], in the assay with Influenza B virus [13], in the assay on Influenza A virus [14] and in the assay with Influenza A virus [15] was Active. Besides, in the assay on Influenza A virus [16], the result was Active.
